Measured values reported in ChEMBL document CHEMBL1141320, “Antioxidant flavonoid glycosides from aerial parts of the fern Abacopteris penangiana” (J Nat Prod, 2007).
Activity calls are given as the source filed them. The calls are words filed in the database; no cut-off is given here.

Assay: Antioxidant activity assessed as ABTS radical scavenging activity after 15 mins by TEAC assay
Type: functional
Procedure, shortened: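 ABTS (7 mM in water) oxidized with potassium persulfate (2.45 mM final), kept dark at room temperature 16 h, diluted with water to A734 0.700 ± 0.003. Sample added to diluted ABTS•+ (0–20 µM final); A734 decrease read after 15 min. Triplicate, with solvent blanks. Percent inhibition plotted against concentration alongside Trolox standard; TEAC = Trolox concentration matching antioxidant potential of 1 mM sample.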

Point of comparison: `COCc1c(O)c(C)c2c3c1O[C@@H]1O[C@H](CO)[C@@H](O)[C@H](O)[C@H]1O[C@@H]3C[C@@H](c1ccc(O)cc1)O2`, Activity 1.51 mM. Against it:
- COCc1c(O)c(C)c2c3c1O[C@@H]1O[C@H](CO)[C@@H](O)[C@H](O)[C@H]1O[C@@H]3C[C@@H](c1ccc(OC)cc1)O2 — within 1.5-fold, 1.03 mM
- O=c1c(O)c(-c2ccc(O)c(O)c2)oc2cc(O)cc(O)c12 — 2.5-fold higher, 3.74 mM
- Cc1c(O[C@@H]2O[C@H](CO)[C@@H](O)[C@H](O)[C@H]2O)c(CO)c(O[C@@H]2O[C@H](CO)[C@@H](O)[C@H](O)[C@H]2O)c2c1O[C@H](c1ccc(O)cc1)C[C@H]2O — within 1.5-fold, 1.17 mM
- COc1ccc([C@@H]2C[C@@H]3O[C@H]4[C@H](Oc5c(C)c(O)c(C)c(c53)O2)O[C@H](CO)[C@@H](O)[C@@H]4O)cc1 — within 1.5-fold, 1.1 mM
- COc1ccc([C@@H]2C[C@H]3O[C@H]4[C@H](Oc5c(C)c(O)c(C)c(c53)O2)O[C@H](CO)[C@@H](O)[C@@H]4O)cc1 — within 1.5-fold, 1.36 mM
- Cc1c(O)c(C)c2c3c1O[C@@H]1O[C@H](CO)[C@@H](O)[C@H](O)[C@H]1O[C@H]3C[C@@H](c1ccc(O)cc1)O2 — within 1.5-fold, 1.44 mM
- O=c1c(O[C@@H]2O[C@H](CO)[C@@H](O)[C@H](O)[C@H]2O)c(-c2ccc(O)c(O)c2)oc2cc(O)cc(O)c12 — within 1.5-fold, 1.91 mM
- O=c1c(O[C@@H]2O[C@H](CO)[C@@H](O)[C@H](O)[C@H]2O)c(-c2ccc(O)cc2)oc2cc(O)cc(O)c12 — within 1.5-fold, 1.46 mM
- Cc1c(O)c(C)c2c3c1O[C@@H]1O[C@H](CO)[C@@H](O)[C@H](O)[C@H]1O[C@@H]3C[C@@H](c1ccc(O)cc1)O2 — within 1.5-fold, 1.32 mM

For `COc1ccc([C@@H]2C[C@@H](O)c3c(c(C)c(O[C@@H]4O[C@H](CO)[C@@H](O)[C@H](O)[C@H]4O)c(CO)c3O[C@@H]3O[C@H](CO)[C@@H](O)[C@H](O)[C@H]3O)O2)cc1`, the Activity was “inactive”.
For `COc1ccc([C@@H]2C[C@H]3O[C@H]4[C@H](Oc5c(C)c(O[C@@H]6O[C@H](CO)[C@@H](O)[C@H](O)[C@H]6O)c(C)c(c53)O2)O[C@H](CO)[C@@H](O)[C@@H]4O)cc1`, the Activity was “inactive”.
For `COc1ccc([C@@H]2C[C@@H](O)c3c(O[C@@H]4O[C@H](CO)[C@@H](O)[C@H](O)[C@H]4O)c(C)c(O[C@@H]4O[C@H](CO)[C@@H](O)[C@H](O)[C@H]4O)c(C)c3O2)cc1`, the Activity was “inactive”.
